Assay results published in ChEMBL document CHEMBL1135427, “Osteoadsorptive bisphosphonate derivatives of fluoroquinolone antibacterials” (2002).
Values after ≈ are worked out from the molar mass of the structure shown.

Columns and labels:
Enterococcus faecalis = assay: Antibacterial activity determined as minimal inhibitory concentration (MIC) against Streptococcus faecalis OKI 80171; type: functional
Outline: (§1)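 Agar dilution. Compounds were dissolved in 0.2% NaHCO3, or in DMSO if insoluble, and mixed into molten agar at 50 °C. After the agar set, bacterial suspension was streaked onto the surface. MIC was read after 48 h of incubation at 37 °C.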

Staphylococcus aureus [1] = assay: Antibacterial activity determined as minimal inhibitory concentration (MIC) against Staphylococcus aureus ATCC 25923; type: functional; outline: as §1
Helicobacter pylori [2] = assay: Antibacterial activity determined as minimal inhibitory concentration (MIC) against Helicobacter pylori HIH 27604; type: functional; outline: as §1
Escherichia coli = assay: Antibacterial activity determined as minimal inhibitory concentration (MIC) against Escherichia coli OKI 35034; type: functional; outline: as §1
[3] = Antibacterial activity determined as minimal inhibitory concentration (MIC) against […] OKI 60002; type: functional; outline: as §1
[4] = tested on: Staphylococcus epidermidis; assay: Antibacterial activity determined as minimal inhibitory concentration (MIC) against Staphylococcus epidermidis ATCC 110001; type: functional; outline: as §1
Pseudomonas aeruginosa = assay: Antibacterial activity determined as minimal inhibitory concentration (MIC) against Pseudomonas aeruginosa ATCC 27853; type: functional; outline: as §1
Helicobacter pylori [5] = assay: Antibacterial activity determined as minimal inhibitory concentration (MIC) against Helicobacter pylori HIH 27606; type: functional; outline: as §1
Salmonella typhi = assay: Antibacterial activity determined as minimal inhibitory concentration (MIC) against Salmonella typhi OKI 10084; type: functional, Salmonella enterica subsp. enterica serovar Typhi; settings: Salmonella enterica
Outline: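 Agar dilution against a laboratory strain. Compounds were dissolved in 0.2% NaHCO3, or in DMSO if insoluble, and mixed into molten agar at 50 °C. Bacterial suspension was streaked onto the solidified agar. Plates were incubated 48 h at 37 °C. MIC was taken as the lowest concentration inhibiting bacterial growth.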

Staphylococcus aureus [6] = assay: Antibacterial activity determined as minimal inhibitory concentration (MIC) against Methicillin resistant Staphylococcus aureus; type: functional
Staphylococcus aureus [7] = assay: Antibacterial activity determined as minimal inhibitory concentration (MIC) against Staphylococcus aureus ATCC 12598; type: functional; outline: as §1
Staphylococcus aureus [8] = assay: Antibacterial activity determined as minimal inhibitory concentration (MIC90) against Methicillin sensitive Staphylococcus aureus; type: functional
Outline: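 Broth microdilution on clinical isolates. Compounds were serially diluted from 256 to 0.5 μg/mL. Log-phase bacteria were added (A540 = 0.15 × 10^7 cfu/mL) and incubated 18 h at 37 °C, then growth was inspected macroscopically. MIC was the lowest concentration inhibiting growth. MIC90 was calculated across multiple isolates from median MIC ±1 SD using the z statistic.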

[9] = tested on: Aggregatibacter actinomycetemcomitans; assay: Antibacterial activity determined as minimal inhibitory concentration (MIC) against Actinobacillus actinomycetecommitans ATCC 29527; type: functional; outline: as §1
Staphylococcus aureus [10] = assay: Antibacterial activity determined as minimal inhibitory concentration (MIC) against Staphylococcus aureus ATCC 12598; value ranges from 8-16; type: functional; outline: as §1
[11] = tested on: Aggregatibacter actinomycetemcomitans; assay: Antibacterial activity determined as minimal inhibitory concentration (MIC) against Actinobacillus actinomycetecommitans ATCC 29527; value ranges from 1-2; type: functional; outline: as §1
Staphylococcus aureus [12] = assay: Antibacterial activity determined as minimal inhibitory concentration (MIC) against Staphylococcus aureus ATCC 25923; value ranges from 8-16; type: functional; outline: as §1

Compound	MIC (Enterococcus faecalis) [µg/mL]	MIC (Staphylococcus aureus [1]) [µg/mL]	MIC (Helicobacter pylori [2]) [µg/mL]	MIC (Escherichia coli) [µg/mL]	MIC [3] [µg/mL]	MIC [4] [µg/mL]	MIC (Pseudomonas aeruginosa) [µg/mL]	MIC (Helicobacter pylori [5]) [µg/mL]	MIC (Salmonella typhi) [µg/mL]	MIC (Staphylococcus aureus [6]) [µg/mL]	MIC (Staphylococcus aureus [7]) [µg/mL]	MIC90 (Staphylococcus aureus [8]) [µg/mL]	MIC [9] [µg/mL]	MIC (Staphylococcus aureus [10]) [µg/mL]	MIC [11] [µg/mL]	MIC (Staphylococcus aureus [12]) [µg/mL]
CCOP(=O)(OCC)C(N1CCN(c2cc3c(cc2F)c(=O)c(C(=O)O)cn3C2CC2)CC1)P(=O)(OCC)OCC	50 (≈ 81 µM)	12.5 (≈ 20.2 µM)	25 (≈ 40.5 µM)	0.78 (≈ 1.26 µM)	25 (≈ 40.5 µM)	6.25 (≈ 10.1 µM)	> 100	25 (≈ 40.5 µM)	0.78 (≈ 1.26 µM)	–	–	–	–	–	–	–
CCOP(=O)(OCC)C(CN1CCN(c2cc3c(cc2F)c(=O)c(C(=O)O)cn3C2CC2)CC1)P(=O)(OCC)OCC	3.12 (≈ 4.94 µM)	3.12 (≈ 4.94 µM)	0.78 (≈ 1.24 µM)	< 0.39	< 0.39	0.78 (≈ 1.24 µM)	3.12 (≈ 4.94 µM)	< 0.39	< 0.39	> 8	1 (≈ 1.58 µM)	3.91 (≈ 6.19 µM)	< 0.25	–	–	–
O=C(O)c1cn(C2CC2)c2cc(N3CCN(CC(P(=O)(O)O)P(=O)(O)O)CC3)c(F)cc2c1=O	50 (≈ 96.3 µM)	–	3.12 (≈ 6.01 µM)	0.78 (≈ 1.5 µM)	< 0.39	25 (≈ 48.1 µM)	25 (≈ 48.1 µM)	0.78 (≈ 1.5 µM)	0.78 (≈ 1.5 µM)	> 8	–	51.3 (≈ 98.8 µM)	–	16 (≈ 30.8 µM)	2 (≈ 3.85 µM)	16 (≈ 30.8 µM)
O=C(O)c1cn(C2CC2)c2cc(N3CCN(C(P(=O)(O)O)P(=O)(O)O)CC3)c(F)cc2c1=O	100 (≈ 198 µM)	50 (≈ 98.9 µM)	12.5 (≈ 24.7 µM)	< 0.39	6.25 (≈ 12.4 µM)	25 (≈ 49.5 µM)	25 (≈ 49.5 µM)	12.5 (≈ 24.7 µM)	0.78 (≈ 1.54 µM)	–	–	–	–	–	–	–
O=C(O)c1cn(C2CC2)c2cc(N3CCNCC3)c(F)cc2c1=O [CIPROFLOXACIN]	3.12 (≈ 9.42 µM)	1.56 (≈ 4.71 µM)	0.78 (≈ 2.35 µM)	< 0.39	< 0.39	0.78 (≈ 2.35 µM)	3.12 (≈ 9.42 µM)	< 0.39	< 0.39	> 8	2 (≈ 6.04 µM)	1.65 (≈ 4.98 µM)	0.25 (≈ 0.754 µM)	–	–	–
